These results are taken from PMC5625166 (Pharmacology Research & Perspectives, 2017).

SMILES strings stand for the structures. Where two headings read alike, the source gives them in different places.

The target of data set [1] is CYP2E1 (Homo sapiens, UniProt P05181). The data set can be described thus: CYP2E1 inhibition assay. The settings on record: for inhibition at saturating substrate concentration: in words; for Inhibition type: p-NP 5-100 μmol/L, inhibitor 5-200 μmol/L, goodness-of-fit; for inhibition at 1 h: CYP2E1 baculosomes, pH 7.4, probe para-nitrophenol (p-NP). It is filed as biochemical. Put shortly: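 p-NP hydroxylation by CYP2E1 baculosomes (2 pmol/μL) in 50 mmol/L potassium phosphate, pH 7.4. p-NP at 5–100 μmol/L (five levels) and inhibitor at 5–200 μmol/L (six levels). Pre-incubated 5 min at 37°C, then NADPH added (26 mmol/L) and run 1 h at 37°C. Stopped with TCA, neutralized with NaOH, absorbance read at 535 nm. Activity normalized to vehicle. IC50, Km/Vmax and Ki/inhibition type fitted by nonlinear regression; four replicates.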

The nature of data set [2]: Preliminary toxicity / cell death of DAS analogs. The settings on record: 200 μmol/L, 6 days of treatment, unpublished. It is filed as cell-based.
Data set [3] relates to CYP2E1. The settings on record: acetone-induced rat microsome; ref Brady et al. 1991; cited from earlier work.
Where [4] appears, read: 100 μmol/L p-NP, mean ± SE, four replicates.
[5] abbreviates: competitive inhibition, mean ± SE, four replicates.
Where [6] appears, read: K i, noncompetitive inhibition, mean ± SE, four replicates.
[7] abbreviates: K i, uncompetitive inhibition, mean ± SE, four replicates.

Chain of CYP2E1 (Homo sapiens, UniProt P05181) (P05181 whole entry): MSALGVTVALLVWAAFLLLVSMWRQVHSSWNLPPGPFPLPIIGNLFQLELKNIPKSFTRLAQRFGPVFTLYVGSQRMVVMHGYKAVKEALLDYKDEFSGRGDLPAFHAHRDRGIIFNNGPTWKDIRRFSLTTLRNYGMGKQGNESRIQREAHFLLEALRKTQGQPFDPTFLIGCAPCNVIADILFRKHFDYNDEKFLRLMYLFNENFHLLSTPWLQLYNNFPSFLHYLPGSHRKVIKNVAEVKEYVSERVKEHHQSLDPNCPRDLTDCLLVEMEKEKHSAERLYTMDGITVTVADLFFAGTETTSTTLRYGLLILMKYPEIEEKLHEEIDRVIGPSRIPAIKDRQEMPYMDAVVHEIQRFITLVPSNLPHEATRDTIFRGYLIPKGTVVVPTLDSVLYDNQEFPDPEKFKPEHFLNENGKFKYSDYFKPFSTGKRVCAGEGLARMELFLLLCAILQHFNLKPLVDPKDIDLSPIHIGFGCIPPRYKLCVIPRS

With `c1ccsc1` [Thiophene (TP), thiophene], on CYP2E1 [1], the “Maximal inhibition (%)” value stood at 98%, the “inhibition at saturating substrate concentration” value is reported as “complete inhibition” and the Inhibition type result is recorded as “Competitive”. The compound also returned a 50% inhibitory concentration (IC50) against CYP2E1 [1] (setting [4]) of 19.4 ± 1.1 µM. Also, the Ki on CYP2E1 [1] (setting [5]) was determined as 7.7 ± 1.2 µM. Further, in data set [2], the toxicity result is on record as “did not show any significant toxicities”.
As for `C=CCCCCN` [5‐hexen‐1‐amine (5, 1 HA), 5‐hexen‐1‐amine], on CYP2E1 [1], the IC50 worked out at 74.7 ± 1.2 µM and the inhibition at 1 h was determined as 75%. This compound also came in with a Ki on CYP2E1 [1] (setting [6]) of roughly 10.5 µM. At CYP2E1 [1] (setting [7]), this compound came in with a Ki of roughly 7.3 µM.
For the compound `C=CCOCC(N)=O` [2‐prop‐2‐enoxyacetamide (PEXA), 2‐prop‐2‐enoxyacetamide], at CYP2E1 [1], the IC50 is 91.4 ± 1.6 µM and the inhibition at 1 h was found to be 20%. The compound further displayed a Ki at CYP2E1 [1] (setting [6]) of 363 ± 64 µM. The compound also came in with a Ki at CYP2E1 [1] (setting [7]) of 246 ± 47 µM.
On CYP2E1 [1], `C=CCSCC=C` [Diallyl sulfide (DAS), Diallyl sulfide, reference compound] returned an IC50 of 17.3 ± 1.1 µM. Besides, the inhibition at 1 h at CYP2E1 [1] was 97%. In addition, the Ki at CYP2E1 [1] (K i, competitive inhibition, mean ± SE, four replicates) came out at 6.3 ± 1 µM. The results for the Inhibition type entry on CYP2E1 [1], at CYP2E1 [1] (listed as DAS) and in the data set with CYP2E1 [3] were “Competitive”, “competitive inhibition kinetics” and “competitive inhibition”, respectively.
At CYP2E1 [1], `C=CCOCCN` [2‐(prop‐2‐en‐1‐yloxy) ethan‐1‐amine] yielded an IC50 of 43.7 ± 1.4 µM and an inhibition at 1 h of 71%. Moreover, the Ki at CYP2E1 [1] (setting [6]) was 34.1 ± 3.3 µM. At CYP2E1 [1] (setting [7]), affinity was put at a Ki of 19.3 ± 2.3 µM.
On to `C=CCSC` [Allyl methyl sulfide (AMS), allyl methyl sulfide], for which, at CYP2E1 [1], the “Maximal inhibition (%)” value is 100%, the “inhibition at saturating substrate concentration” value is on record as “complete inhibition” and the Inhibition type entry is “Competitive”. Also, it took 11.4 ± 1.1 µM to reach half-maximal inhibition against CYP2E1 [1] (setting [4]) (IC50). The IC50 on CYP2E1 [1] (100 μmol/L p-NP, mean ± SE, four replicates, listed as AMS) was 11.4 ± 1.1 µM. This compound gave a Ki on CYP2E1 [1] (setting [5]) of 4.4 ± 0.9 µM.

As a reminder, the IC50 is the concentration that inhibits the measured activity by half. Low readings indicate greater potency in that assay, high ones weaker potency in that assay. As a reminder, the Ki is the dissociation constant of the complex between target and ligand, obtained from inhibition or displacement. Read a low Ki as higher affinity. For orientation: inhibition means the share of the control response that was lost under treatment.
